{
  "source": "ChEMBL document CHEMBL4184225",
  "about": "“Discovery of selective 2,4-diaminoquinazoline toll-like receptor 7 (TLR 7) agonists” (Bioorg Med Chem Lett, 2018)",
  "organism": "Homo sapiens",
  "assay": "Selectivity index, ratio of MEC for agonist activity at human TLR8 expressed in HEK293 cells to MEC for agonist activity at human TLR7 expressed in HEK293 cells as",
  "format": "cell-based",
  "method_in_brief": "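Ratio of TLR8 to TLR7 LEC from HEK293 NFκB-luciferase reporter assays. Cells were transiently transfected with TLR7 or TLR8 construct plus NFκB-luc and treated with compound for 6 h at 37°C. LEC is the lowest concentration with signal at least two-fold above the assay SD, from quadruplicate dose-response curves.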",
  "data": [
    {"smiles": "CCCCOc1nc(N)c2c(n1)N(Cc1cccc(CN3CCCC3)c1)CC(=O)N2", "values": [
      {"measurement": "Ratio", "result": 30}
    ]}
  ]
}
